Compound activity from PubChem BioAssay.
Smad3 FoxH1 inh = blocks human Smad3 binding to FoxH1 peptide. P84022. TR-FRET Smad3/Dy647-FoxH1 peptide binding, europium anti-His. inhibition, % at 25 µM. hit rate 0.29% among 88,000. AID 630;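 active = compounds that reduce the energy-transfer binding signal between the protein and its labelled peptide by more than half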;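 note: 0% = Smad3 plus labelled peptide maximal FRET and 100% = peptide-only background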
ERa coact inh = blocks coactivator binding to human estrogen receptor alpha; AID 629; TR-FRET ER-alpha LBD / SRC-1 peptide, estradiol-bound; P03372; hit rate 1.7% among 86,000; inhibition, % at 25.6 µM; in the data active = inhibition above about 50%;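 note: 0% = receptor plus peptide control and 100% = peptide only without receptor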
HIV Rev-RRE inh = inhibitors of HIV-1 Rev-RRE RNA interaction; hit rate 0.79% among 97,000; P05866; AID 704; Rev peptide-RRE RNA binding, FRET; inhibition, % at 8 µM;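 active = inhibition above the screen-wide mean plus 3 SD, cut at about 35% in these data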;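 note: 0% = median DMSO wells and 100% = median Neomycin B control wells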
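Assay system: labelled RRE RNA duplex and labelled Rev peptide / Medium: HEPES pH 7.5 salt buffer with EDTA / Reagent: labelled Rev peptide / Schedule: 5 + 15 min at 25 °C / Signal: FRET, excitation 480 nm, emission 540 nm donor and 671 nm acceptor / Benchmarks: DMSO and neomycin B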
ERb coact inh = blocks coactivator binding to human estrogen receptor beta. TR-FRET ER-beta LBD / SRC1-Cy5 peptide binding; receptor agonist-loaded with 1 µM estradiol. inhibition, % at 25.6 µM. hit rate 1.3% among 86,000;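 active = compounds whose percent inhibition of the receptor-coactivator binding signal exceeds about 50% in the single-dose screen, limit read from the data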;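 note: 0% = receptor plus peptide wells without compound and 100% = peptide-only wells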
FAK inh = FAK (human) kinase inhibition. inhibition, %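 (tested at 7 µM)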. hit rate 0.84% among 97,000. Q05397. biochemical FAK kinase activity assay;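 note: 0% = DMSO and 100% = reference compound high control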
ERa SRC1 pot = enhances coactivator binding to human estrogen receptor alpha. hit rate 1.3% among 86,000. AID 639. P03372. coactivator binding (% of control), % at 25.6 µM. TR-FRET ERalpha-LBD/SRC-Cy5 coactivator binding, 2 h; 100 = basal binding, no effect; in the data active = activity above about 200%;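 note: binding measured in presence of low estradiol as agonist stimulus; 0% = peptide alone without receptor and 100% = receptor with peptide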
FAK inh conf = FAK (human) inhibition confirmed | shares compounds with FAK inh | FAK kinase biochemical inhibition assay | inhibition, % at 7 µM | hit rate 28% among 750 | AID 794
Numbers without * were called inactive; [ ] = dose if it differs, or a comment. Only some compounds are listed: those with a hit (about 4% of all), similar ones and a draw of the others. Cut-off read from the data, not from the text of the source, unless noted: active = inhibition above about 19%; inactive = the rest.

For Cc1ccc(NC(=O)Cn2cncc2-c2ccc([N+](=O)[O-])cc2)cc1C the results were HIV Rev-RRE inh 2, FAK inh 24* and FAK inh conf 9.
Screening Cc1nc2ccccc2nc(C)c1=NO returned Smad3 FoxH1 inh 13, ERa coact inh -2, HIV Rev-RRE inh 17, ERb coact inh -5, FAK inh 0 and ERa SRC1 pot 103.
For CCOC(=O)c1cnc2cc(Cl)c(OC)cc2c1NCC1CCCO1 (stereo not given) the results were HIV Rev-RRE inh 1, FAK inh 20* and FAK inh conf 6.
Screening CCOC(=O)c1csc(NC(=O)CSc2nnnn2-c2cccc(OC)c2)n1 returned Smad3 FoxH1 inh 11, ERa coact inh 4, HIV Rev-RRE inh 0, ERb coact inh -7, FAK inh -1 and ERa SRC1 pot 143.
For c1ccc2c(c1)nnn2CN1CCOCC1 the results were Smad3 FoxH1 inh 12.
`Nc1nnc(-c2cc3ccccc3oc2=O)s1` gave Smad3 FoxH1 inh 13, ERa coact inh -19, HIV Rev-RRE inh 7, ERb coact inh -15, FAK inh -4 and ERa SRC1 pot 115.
Screening CCCCn1c(NC(C)=O)c(C#N)c2nc3ccccc3nc21 returned Smad3 FoxH1 inh 4, ERa coact inh 6, HIV Rev-RRE inh 11, ERb coact inh 1, FAK inh -1 and ERa SRC1 pot 90.
`CN1C(=O)/C(=C/c2cn(CC(=O)N3CCCCC3)c3ccccc23)c2ccccc21` gave Smad3 FoxH1 inh 7, ERa coact inh -10, HIV Rev-RRE inh 11, ERb coact inh 48, FAK inh 26*, ERa SRC1 pot 96 and FAK inh conf 28*.
For Nc1nc2ccc(O)cc2s1 the results were Smad3 FoxH1 inh -1, ERa coact inh -2, HIV Rev-RRE inh 4, ERb coact inh 7, FAK inh 1 and ERa SRC1 pot 96.
`Oc1cccc(Nc2ncnc3ccccc23)c1` gave Smad3 FoxH1 inh -2, ERa coact inh -3, HIV Rev-RRE inh 11, ERb coact inh 13, FAK inh 23*, ERa SRC1 pot 101 and FAK inh conf 7.
c1ccc(CCCNc2nnnc3ccccc23)cc1 was read as Smad3 FoxH1 inh 2.
Screening CCNc1nc(NCC)nc(N(C)N)n1 returned HIV Rev-RRE inh 5 and FAK inh 1.
Screening CN1C(=O)c2cccc(NCCCN3C(=O)c4ccccc4C3=O)c2C1=O returned Smad3 FoxH1 inh -2, ERa coact inh 12, HIV Rev-RRE inh 58*, ERb coact inh 19, FAK inh 1 and ERa SRC1 pot 174.
Screening COc1ccccc1CNC(=O)COC(=O)c1cc(-c2ccco2)nc2ccccc12 returned HIV Rev-RRE inh 2, FAK inh 45* and FAK inh conf 24*.
Screening COCCOC(=O)C1=C(C)NC2=C(C(=O)CC(c3cccs3)C2)C1c1ccsc1 (stereo not given) returned Smad3 FoxH1 inh 0, ERa coact inh 10, HIV Rev-RRE inh 4, ERb coact inh 25, FAK inh 23*, ERa SRC1 pot 84 and FAK inh conf 19*.
Screening Cc1cc(C)cc(NC(=O)C2CCCN(c3nccc(C)n3)C2)c1 (stereo not given) returned Smad3 FoxH1 inh -10, ERa coact inh 10, HIV Rev-RRE inh 3, ERb coact inh -2, FAK inh 6 and ERa SRC1 pot 92.
`COc1cc2c(=O)n(Cc3ccco3)c(=O)n(CC(=O)c3ccc(Br)cc3)c2cc1OC` gave Smad3 FoxH1 inh 1, ERa coact inh -22, ERb coact inh 48 and ERa SRC1 pot 124.
For CCOC(=O)C1=C(c2ccccc2)OC(N)=C(C#N)C1C1CCCCC1 (stereo not given) the results were Smad3 FoxH1 inh 3, ERa coact inh 0, HIV Rev-RRE inh 16, ERb coact inh 1, FAK inh 24*, ERa SRC1 pot 76 and FAK inh conf 21*.
O=C(N/N=C/C=C/c1ccc([N+](=O)[O-])cc1)c1cccs1 was read as HIV Rev-RRE inh 6, FAK inh 56* and FAK inh conf 21*.
For O=c1[nH]c2cc3c(cc2cc1C(c1nnnn1C1CCCCC1)N1CCSCC1)OCCO3 (stereo not given) the results were Smad3 FoxH1 inh 44, ERa coact inh 21, HIV Rev-RRE inh 51*, ERb coact inh 35, FAK inh 1 and ERa SRC1 pot 254*[fluorescence artefact?].
CCC(Sc1nc2ccccc2c2nc3ccccc3n12)C(=O)NCc1ccco1 (stereo not given) was read as Smad3 FoxH1 inh -2, ERa coact inh 77*[fluorescence artefact?], HIV Rev-RRE inh 8, ERb coact inh 61*[fluorescence artefact?], FAK inh 3 and ERa SRC1 pot 247*[fluorescence artefact?].
O=C(CSc1nn(-c2ccccc2)c(=S)s1)NC(=O)NCc1ccco1 was read as Smad3 FoxH1 inh 0, ERa coact inh 22, HIV Rev-RRE inh 2, ERb coact inh 22, FAK inh 0 and ERa SRC1 pot 89.
CCc1ccc(NC(=O)CSc2nnc(SCC(=O)Nc3ccc(CC)cc3)n2N)cc1 was read as HIV Rev-RRE inh 10 and FAK inh 4.
For CC(C(=O)NC1CCCC1)N(C(=O)c1snc(C(N)=O)c1N)c1ccc2c(c1)OCCO2 (stereo not given) the results were Smad3 FoxH1 inh -1, ERa coact inh 5, HIV Rev-RRE inh 6, ERb coact inh 9, FAK inh 21*, ERa SRC1 pot 91 and FAK inh conf 4.
For O=Cc1cn(-c2ccccc2)nc1-c1cc2cc(O)ccc2oc1=O the results were HIV Rev-RRE inh 27, FAK inh 30* and FAK inh conf 14.
Screening O=C(N/N=C/c1cccs1)c1cc(-c2ccc3ccccc3c2)n[nH]1 returned HIV Rev-RRE inh 14, FAK inh 20* and FAK inh conf 2.
Screening Cc1ccc2c(n1)sc1c(N)ncnc12 returned Smad3 FoxH1 inh 11, ERa coact inh 45, HIV Rev-RRE inh -2, ERb coact inh 5, FAK inh 49*, ERa SRC1 pot 131 and FAK inh conf 18.
Screening Cc1ccc(C)c(C(=O)CSc2n[nH]c(-c3ccncc3)n2)c1 returned HIV Rev-RRE inh 6, FAK inh 30* and FAK inh conf 12.
`O=C(N/N=C/c1cccc(F)c1)c1cc(-c2ccco2)nc2ccccc12` gave HIV Rev-RRE inh -144, FAK inh 68* and FAK inh conf 36*.
